# Sampled rows, rich in hits. Any-hit rate of the full collection: about 9.2%.
# HCT116 PTEN-null: growth suppressors of cells with PTEN tumor suppressor deletion; HCT116 PTEN-null viability, CellTiter-Glo, 60 h; stronger effect = lower value; viability, % at 10 µM; hit rate 1.2% among 140,000; AID 827;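 active = viability at or below a set limit, 4 SD under the median of all tested compounds, cut at about 3.7% in these data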;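 note: PTEN knockout HCT116 line with beta catenin targeted HCT116 as companion control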
# HCT116 bCat-KO: beta-catenin-lacking colon tumor cell growth suppression; HCT116 beta-catenin knockout viability, CellTiter-Glo, 60 h; stronger effect = lower value; viability, % at 10 µM; hit rate 1.5% among 140,000;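 active = viability at or under a set limit, the compound median less 4 SD, cut at about 6% in these data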;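 note: 0% = Hyamine 1622 control at 20 µM and 100% = untreated cell control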
# Autophagy mod: modulators of autophagy | MEF GFP-LC3 puncta imaging; test concentration mostly 10 µM | calls only at 10 µM (by protocol) | hit rate 0.98% among 190,000 | AID 463193;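 active = percentage of spot-positive cells more than 3 SD above its plate mean, without a fluorescence outlier flag or 80% toxicity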;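 note: spot-positive cell cutoff set from DMSO-treated cells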
# Dynein cargo inh: blocks dynein driven cargo transport along microtubules; 3617.4 mouse cells, GR-EGFP nuclear translocation imaging; test concentration mostly 20 µM; stimulated with dexamethasone, 1 µM; stronger effect = lower value; z-score, hits read low; hit rate 0.47% among 220,000; AID 1381;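 active = plate z-score of nuclear minus cytoplasmic receptor signal below a set negative limit, without overly bright fluorescence or cell loss, cut at about -3.5 in these data, passing the limit was not always enough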;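 note: z-score of nuclear minus cytoplasmic ring GR-EGFP intensity difference per well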
#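 Buffer or medium – tet-free medium with charcoal-stripped serum · Signal – automated 10x imaging of fixed Hoechst-stained cells · Also added – dexamethasone agonist, 1.0 µM final, for 30 min · Incubation – induction 48 h, compound 1 h, agonist 30 min · Read-out – GR-EGFP nuclear translocation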
# Lmaj promast: reduces viability of Leishmania major promastigotes; hit rate 9% among 200,000; inhibition, % at 10 µM; resazurin fluorescence viability; AID 1063; in the data active = inhibition above about 50%;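 note: promastigotes grown with compound for 44 hours at 28 °C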
# * = called active by the depositor; i = inactive; · = no result given; + = active, no number.
SMILES,HCT116 PTEN-null,HCT116 bCat-KO,Autophagy mod,Dynein cargo inh,Lmaj promast
COc1ccc(C(=O)NNC(=O)CSc2nnc(C)n2CC2CCCO2)cc1 (stereo not drawn),·,·,i,0.0589,-6.8
CC(C)CCNc1nnnc2c1sc1nc(N3CCOCC3)c3c(c12)CC(C)(C)SC3,83.7,87.4,i,1.57,57.0*
Cn1cc2cc(NC(N)=S)ccc2n1,·,·,i,-0.0569,-6.3
COc1ccccc1/C=N/NC(=O)C(=O)NCc1cccnc1,·,·,i,-0.887,5.0
Cc1cccc(C)c1N(CC(=O)Nc1cccc(N(C)S(C)(=O)=O)c1)S(C)(=O)=O,101.5,93.7,i,-0.363,98.1*
CCC1=C(OC(=O)N(CC)CC)N2C(=O)OC(=NCc3ccccc3)[C@]2(C)[C@H]2C1=CC[C@H]1C(=O)N(c3ccccc3)C(=O)[C@H]12,·,·,·,-0.875,·
Cc1ccc(Cl)cc1Nc1nc(-c2sc(NC(=O)c3ccccc3)nc2C)cs1,90.4,97.8,i,-0.357,50.1*
COc1ccc(N2C(=O)[C@@H]3C(c4cccnc4)=NO[C@@H]3C2=O)cc1,·,·,·,0.395,·
Cc1cnc(NC(=O)CSc2ccccc2)s1,102.6,110.9,i,0.00696,-4.3
c1cnc2ccc(C(c3nnnn3C3CCCC3)N3CCN(c4nc5ccccc5s4)CC3)cc2c1 (stereo not drawn),64.2,83.7,i,-0.146,89.0*
Cc1ccc(Nc2c([N+](=O)[O-])c(=O)oc3ccccc23)cc1C,·,·,i,-0.449,4.4
Cc1c(NC(=O)COC(=O)c2ccc(F)c(S(=O)(=O)N3CCOCC3)c2)c(=O)n(-c2ccccc2)n1C,·,·,i,0.0194,-5.3
CC(C)[C@H](Nc1ccc(S(=O)(=O)N2CCOCC2)cc1[N+](=O)[O-])C(=O)OCC(N)=O,101.6,103.2,i,-0.656,51.2*
O=C(Cn1c(=O)sc2ccccc21)Nc1ccc(S(=O)(=O)N2CCCC2)cc1,85.5,86.6,i,0.63,80.4*
Cc1cc(C)c(OCCCCCNCCO)c(C)c1,81.8,80.6,i,1.08,89.7*
COC(=O)c1ccc(N2C(=O)C3CC=CC(C)C3C2=O)cc1 (stereo not drawn),·,·,i,-0.753,-5.6
O=C(Cn1c(=O)oc2cc(S(=O)(=O)N3CCc4ccccc43)ccc21)NC1CCCC1,60.7,54.2,i,0.0431,98.5*
COc1cccc(-c2cc3nc4c(c(NCC(C)(C)CN(C)C)n3n2)CCCC4)c1,·,·,i,0.0188,77.2*
O=C(Nc1ccccc1-c1ccccc1)C12CC3CC(CC(C3)C1)C2,68.2,80.0,i,0.884,88.5*
Cc1noc(C)c1S(=O)(=O)Nc1ccc(C(=O)N2CCCCC2)cc1,102.0,96.4,i,-2.13,-4.9
O=C(CCCc1c[nH]c2ccccc12)NCC1COc2ccccc2O1 (stereo not drawn),·,·,i,-0.152,55.2*
Cc1ccc(CN2CCN(/N=C/c3ccc(C)s3)CC2)cc1,96.6,95.3,i,-0.684,67.7*
CC1=C(C(=O)OCC2CCCO2)C(c2ccc(F)cc2)NC(=O)N1 (stereo not drawn),·,·,i,0.317,-8.3
CNC(=S)NCCN1CCOCC1,97.0,91.8,i,-0.479,50.6*
COc1ccccc1OCCn1c(=O)oc2ccc(C)cc21,·,·,i,-1.02,-4.5
SMILES,HCT116 PTEN-null,HCT116 bCat-KO,Autophagy mod,Dynein cargo inh,Lmaj promast
Cc1ccc(OCc2nnc(SCc3cc(=O)[nH]c4ccccc34)n2-c2ccccc2)cc1,68.3,67.5,i,-1.06,72.6*
COc1ccc(CN2CCN(C(=O)c3cccs3)CC2)c(OC)c1OC,99.5,94.8,i,-0.382,94.8*
COc1ccccc1N1CCN(C(=S)Nc2ccc(S(=O)(=O)N3CCOCC3)cc2)CC1,·,·,i,2.4,71.4*
O=C(CNC(=O)c1ccccc1)N/N=C/c1cc(Br)ccc1O,8.4,17.0,i,0.0416,80.4*
Oc1c(Cl)cc(Cl)cc1CNn1cnnc1,·,·,i,-0.621,-3.7
Cc1ccsc1/C=N/NC(=O)c1ccncc1,·,·,i,1.25,-2.5
Cc1cc(C(C)(C)C)ccc1NC(=O)CC(C)(C)CC(=O)O,·,·,·,-0.443,·
CCc1ccc(NC(=O)C(=O)NCc2ccccn2)cc1,·,·,i,1.69,10.4
CN(C)CC(C)(C)CN=Cc1c(O)[nH]c2ccccc12,·,·,·,0.343,·
COc1cc(C)c(NC(c2ccccc2)c2ccccc2)cc1OC,·,·,i,-0.0582,90.9*
Cc1ccc(CNC(=O)C2CCCN(S(=O)(=O)c3c(C)noc3/C=C/N(C)C)C2)cc1 (stereo not drawn),·,·,·,0.246,·
Oc1ccccc1-c1nc2cnccn2c1Nc1ccc2c(c1)OCCO2,3.3*,4.3*,i,-0.645,77.2*
O=C(NC(Cc1ccccc1)C(=O)O)c1ccc(S(=O)(=O)N2CCCC2)cc1 (stereo not drawn),90.8,106.0,i,-0.225,72.2*
CC(=O)c1sc(NC(=O)c2cc(=O)c3ccccc3o2)nc1C,·,·,+,-0.864,-1.6
CCOC(=O)c1ccc(NC(=O)N2CCN(c3ccccc3OC)CC2)cc1,·,·,i,0.749,31.1
CC1(C)Oc2ccc(C(=O)NN)cc2NC1=O,·,·,i,0.838,-4.4
CC1CC(N(C(=O)C2CC2)c2ccccc2)c2ccccc2N1C(=O)C1CC1 (stereo not drawn),86.1,83.8,i,-0.195,-1.7
COc1ccc(N=C2SC(CC(=O)Nc3cccc(Cl)c3)C(=O)N2Cc2ccco2)cc1 (stereo not drawn),35.5,41.7,i,-0.333,98.4*
Cc1ccc(C2SCCN2C(=O)c2ccc([N+](=O)[O-])cc2)cc1 (stereo not drawn),84.2,90.4,i,0.374,50.0*
Cc1ccc(OCC(O)Cn2c(=N)n(CCN3CCCCC3)c3ccccc32)cc1 (stereo not drawn),2.9*,2.3*,i,-0.526,100.4*
O=C(N/N=C/c1cn(-c2ccccc2)nc1-c1cc2ccccc2o1)c1cccnc1,3.5*,7.3,i,-0.355,96.8*
O=C(COC(=O)C1c2ccccc2Oc2ccccc21)Nc1ccc2c(c1)OCO2,96.5,95.6,i,-0.879,-0.5
Cc1ccc2c(c1)cc(CN(Cc1ccc3c(c1)OCO3)S(=O)(=O)c1ccccc1)c1nnnn12,98.7,81.4,i,1.1,99.0*
Cc1c(C(=O)N(C)C)c2ccc(Cl)cc2n1O,98.5,93.7,i,-0.0165,-10.4
c1ccc(Cc2noc(CN3CCN(Cc4ccc5c(c4)OCO5)CC3)n2)cc1,·,·,i,-0.699,90.0*
SMILES,HCT116 PTEN-null,HCT116 bCat-KO,Autophagy mod,Dynein cargo inh,Lmaj promast
CCOc1nc(Nc2ccc([N+](=O)[O-])cc2)nc(NC(C)(C)C)n1,79.1,90.6,i,-0.14,73.7*
CCOc1ccccc1NC(=O)C(=O)NCCC1=CCCCC1,·,·,i,1.37,-4.6
COCCNC(=O)CNC(=S)N(CCCN1CCOCC1)Cc1cccs1,·,·,i,0.716,1.8
c1ccc(CC2CCN(Cc3nc(-c4ccccc4)no3)CC2)cc1,87.0,94.0,i,-0.176,14.8
O=C(CNC(=O)c1ccc(F)cc1)N/N=C/c1cc(Br)ccc1OC(=O)/C=C/c1ccco1,·,·,·,-0.31,·
O=S(=O)(c1ccc(-c2ccccc2)cc1)N1CCOCC1,94.0,90.9,i,1.55,-6.0
CCN(CC)CCNC(=O)c1ccc(NC(=O)COc2ccccc2F)cc1,·,·,i,-0.671,-4.9
COc1ccc(/C=C/C(=O)OCC(=O)NCCC2=CCCCC2)cc1,·,·,i,-0.526,0.8
CC(C)OP(=O)(OC(C)C)/C(C=O)=N\Nc1ccc([N+](=O)[O-])cc1,·,·,·,-1.59,·
